Compound activity: PubChem BioAssay, several laboratories
CHOP inhibitor: inhibitors of CHOP promoter induction, primary screen, cell-based, unfolded protein response, luciferase reporter; 220,000 tested, 3.8% active; CHO-K1 CHOP-promoter luciferase, tunicamycin-induced, 15-18 h; inhibition, % at 10 µM;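 active = compounds that reduced the stress-induced luciferase reporter signal by more than about 70% of percent inhibition, limit read from the data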
Jurkat NFkB inh: inhibitors of induced NF-kB luciferase reporter, primary screen, TCR NF-kB activation inhibitor project, cell-based, luminescence, uHTS; Jurkat, PMA/ionomycin-induced NF-kB luciferase reporter; inhibition, % at 4 µM; 330,000 tested, 0.53% active; AID 435003, 2010; in the data active = inhibition above about 50%
XBP1 UPR activ: activators of adaptive XBP1 UPR arm, primary screen, cell-based, CHO-XBP1 luciferase reporter, luminescence, uHTS; IRE1-XBP1 UPR activation; percent of tunicamycin response, DMSO as zero; activation, % at 20 µM; 330,000 tested, 0.33% active; AID 463104, 2010;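 active = versus positive control, 20 µM dose yields 30% or more activation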
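Material: IRE1-XBP1 luciferase reporter CHO line / Quantity: one thousand reporter cells per well / Buffer or medium: F12 with 10% serum / Compound: 20 µM single concentration, DMSO 1% / Times: 6 h treatment, 37 °C / Detection: Steady-Glo luciferase glow luminescence, 10 min after reagent addition / Benchmarks: tunicamycin high, DMSO low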
UPR CHOP act: activators of apoptotic CHOP UPR arm, primary screen, cell-based, CHO-CHOP luciferase reporter, luminescence, uHTS | UPR activation; percent of tunicamycin response over DMSO baseline | activation, % at 10 µM | 330,000 tested, 0.34% active;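 active = at 10 µM dose, activation of 40% or more, normalized to positive control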
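Assay system: CHO cells with stable CHOP pathway luciferase reporter; Buffer or medium: F12 plus 10% serum; Times: 16-18 h cell attachment, then 6 h compound exposure, 37 °C; Signal: luciferase luminescence; Read-out basis: percent activation relative to tunicamycin control; Control set: tunicamycin high control, DMSO low control.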
697 NFkB inh: inhibitors of PMA/ionomycin-induced NF-kB reporter, 697 cells, primary screen, B-cell NF-kB inhibitor project, cell-based, luminescence, uHTS; 697 B-cell NF-kB luciferase reporter, 16 h; AID 435022, 2010; inhibition, % at 4 µM; 330,000 tested, 0.33% active; in the data active = inhibition above about 35%
Jurkat NFkB conf: PMA/ionomycin-induced NF-kB reporter inhibitors, Jurkat retest, confirmation, T-cell NF-kB inhibitor project, cell-based, luminescence, single concentration | 2,700 tested, 27% active | shares compounds with Jurkat NFkB inh | inhibition, % at 4 µM | Jurkat NF-kB luciferase, 16 h;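 active = inhibition reaching about 45% at 4 µM in either replicate, limit read from the data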
Large screens that a line does not name were inactive (follow-up assays come after a bar, where shown). This excerpt belongs to a sample that is enriched for hits.

COc1ccc(/C=N/NC(=O)c2cccnc2)cc1Cn1nc([N+](=O)[O-])c(Br)c1C	Jurkat NFkB inh 52 | Jurkat NFkB conf inactive
Cc1cccnc1NC(=O)C1CCCN1S(=O)(=O)c1ccc(Cl)cc1 (centres undefined)	none (no result: CHOP inhibitor)
COC(=O)[C@]1(C)N[C@H](CN(C)S(=O)(=O)c2ccc(-c3ccccc3)cc2)[C@@H]2C(=O)N(C)C(=O)[C@@H]21	none (no result: CHOP inhibitor)
COc1ccc(CN(C)C(C)C(=O)Nc2ccc(S(=O)(=O)N3CCCCC3)cc2)cc1F (centres undefined)	none (no result: CHOP inhibitor)
CN(c1ccccc1)S(=O)(=O)c1ccc(NC(=O)c2nc(S(C)(=O)=O)ncc2Cl)cc1	Jurkat NFkB inh 53.2 (no result: CHOP inhibitor) | Jurkat NFkB conf inactive
COc1ccc(S(=O)(=O)NC(C)C(=O)NCCN2CCOCC2)cc1Cl (centres undefined)	none (no result: CHOP inhibitor)
c1ccc(-c2noc(-c3ccc4c(c3)OCO4)n2)nc1	Jurkat NFkB inh 68 (no result: CHOP inhibitor) | Jurkat NFkB conf 69
COc1ccccc1CNC(=O)CN1C(=O)c2ccc([N+](=O)[O-])cc2C1=O	none (no result: CHOP inhibitor)
Cc1nn(-c2ccccc2)c(C)c1C(=O)NNC(=O)C(F)(F)F	none
O=c1cc(-c2cccc(F)c2)[nH]c2ccccc12	Jurkat NFkB inh 72 | Jurkat NFkB conf 62
COC(=O)c1cccc(NC(=O)NC(=O)c2ccccc2Cl)c1	Jurkat NFkB inh 62 | Jurkat NFkB conf inactive
O=C(Nc1ccc([N+](=O)[O-])cc1)Nc1ccon1	Jurkat NFkB inh 63 (no result: CHOP inhibitor) | Jurkat NFkB conf inactive
O=C(CSc1nnc(-c2ccc(Br)cc2)o1)Nc1cccc(C(=O)O)c1	Jurkat NFkB inh 74.6 (no result: CHOP inhibitor) | Jurkat NFkB conf inactive
O[C@@H]1COC(Nc2ccc(N=Nc3ccccc3)cc2)C[C@@H]1O (some centres undefined)	none
CCC1=Nc2cc(C(=O)NCc3cccnc3)ccc2Sc2ccc(C)cc21	Jurkat NFkB inh 56 | Jurkat NFkB conf inactive
C=CCOc1c(Cl)cc(CNc2ccc(C)c(Cl)c2)cc1OC	Jurkat NFkB inh 60 | Jurkat NFkB conf inactive
CCN(CC)S(=O)(=O)c1ccc(Oc2ccccc2OC)cc1	none
COC(=O)CCC(=O)NC(=S)Nc1sc(C)c(C)c1C(N)=O	Jurkat NFkB inh 65 | Jurkat NFkB conf 50
O=C(NCCc1ccc(F)cc1)NC12CC3CC(CC(C3)C1)C2	none (no result: CHOP inhibitor)
CCNC(=O)O/N=C(\C)c1sc(-c2ccc(Cl)cc2)nc1C	none | Jurkat NFkB conf inactive
COc1ccc(N(CC(=O)Nc2cccc(C)c2)S(=O)(=O)c2c(C)noc2C)cc1	none (no result: CHOP inhibitor)
CCn1c2ccccc2c2cc(NC(=O)CNCc3ccccc3OC)ccc21	Jurkat NFkB inh 53.3 (no result: CHOP inhibitor) | Jurkat NFkB conf inactive
c1ccc2c(c1)oc1c(Nc3ccc4c(c3)OCCO4)ncnc12	none | Jurkat NFkB conf inactive
COc1ccc(CCn2c(N3CCOCC3)nc3c2c(=O)[nH]c(=O)n3C)cc1	none
CCN(CC(=O)Nc1ccccc1C(F)(F)F)C(=O)c1cccc(N2C(=O)CCC2=O)c1	none (no result: CHOP inhibitor)
NS(=O)(=O)c1ccc(CCNC(=O)CSc2nc3ccsc3c(=O)n2C2CC2)cc1	none
CCCN1C(=O)C(=O)c2cc(Cl)ccc21	none (no result: CHOP inhibitor)
COc1ccc(-n2nc3cc(N)c(Br)cc3n2)cc1	none (no result: CHOP inhibitor)
C/C=C/C(=O)OCC(=O)Nc1ccc(SC(F)F)cc1	none
O=C(O)c1ccc(-n2nnnc2SCc2ccccc2Br)cc1	none (no result: CHOP inhibitor)
O=C(Nc1ccc2c(c1)OCO2)c1ccc(Br)s1	none | Jurkat NFkB conf inactive
Nc1ncnc2c1ncn2[C@@H]1O[C@H](CNCC#Cc2ccccc2)[C@@H](O)[C@H]1O	none (no result: CHOP inhibitor)
CN1CC=C2C(C#N)=C(N)C(C#N)(C#N)[C@H](c3ccoc3)[C@H]2C1	none
Oc1cccc(Nc2nc(O)c(/C=C3\C=Nc4ccccc43)s2)c1	none
CC1(C)CC(N2CCN(c3ccccc3)CC2)=CC(=[N+]2CCCC2)C1	Jurkat NFkB inh 57.5 | Jurkat NFkB conf inactive
CCC1OC23CCCCC2C(C#N)(C(=N)O3)C1(C#N)C#N (centres undefined)	none
COc1ccc([C@H]2CC(=O)C=C(c3cccc(OC(F)(F)F)c3)C2)cc1	none (no result: CHOP inhibitor)
CCOc1ccccc1NC(=O)C(c1ccccc1)N1CCN(CC(=O)N2CCCC2)CC1 (centres undefined)	none (no result: CHOP inhibitor)
CC(=O)C1=C(O)C(=O)N(c2cc(C(C)(C)C)on2)C1c1ccc(Br)cc1 (centres undefined)	none
O=C(N/N=C\c1cc(Br)ccc1O)c1ccc(S(=O)(=O)N2CCCCC2)cc1	Jurkat NFkB inh 53.6 | Jurkat NFkB conf inactive
CCOC(=O)c1sc(=NC(=O)c2ccc(F)cc2)n(C)c1C	none (no result: CHOP inhibitor) | Jurkat NFkB conf inactive
COc1ccc(OC)c(NS(=O)(=O)c2c(C(=O)N3CCCCCC3)c(C)n(C)c2C)c1	none (no result: CHOP inhibitor)
COc1ccc(C2c3[nH]c4ccccc4c3CCN2C(=O)c2ccc(=O)n(C)n2)c(F)c1 (centres undefined)	none
COc1ccc(C#Cc2c(-c3ccsc3)oc3ccc(N4CCOCC4)cc23)cc1	none (no result: CHOP inhibitor)
CCOc1ccccc1-n1nnnc1SCC(=O)Nc1cc(C)on1	none
Nc1nc(NC(=O)c2ccccc2)nn1-c1ccccc1	none
Cc1nc2ccc(S(=O)(=O)NCC(=O)Nc3ccc(F)cc3)cc2s1	none (no result: CHOP inhibitor)
COc1ccc2c(Cl)c(C(=O)N/N=C/c3cccnc3)sc2c1	none (no result: CHOP inhibitor)
CCc1c(C)nc2ncnn2c1NCCc1ccc(OC)cc1	Jurkat NFkB inh 78 (no result: CHOP inhibitor) | Jurkat NFkB conf 68
O=C(Nc1ccc(Cl)cn1)c1cc2ccccc2o1	none | Jurkat NFkB conf inactive
CC(=O)N(C)C1=C(N2CCOCC2)C(=O)c2ccccc2C1=O	Jurkat NFkB inh 87 | Jurkat NFkB conf 79
O=C(CSC1=NS(=O)(=O)c2cc(F)ccc2N1)NCCc1ccccc1	none (no result: CHOP inhibitor)
CC1OC23CCCCC2C(C#N)(C(=N)O3)C1(C#N)C#N (centres undefined)	none
CC(C)c1ccc(-n2c(-c3ccccc3)c[n+]3c2CCc2ccccc2-3)cc1	none (no result: Jurkat NFkB inh, XBP1 UPR activ, UPR CHOP act, 697 NFkB inh)
CN(Cc1ccccc1)C1=CC(=[N+]2CCCC2)CC(C)(C)C1	Jurkat NFkB inh 61.9 | Jurkat NFkB conf 59.1
COc1cc(C2c3cc4c(cc3C(OC3OC5COC(c6cccs6)OC5C(O)C3O)C3COC(=O)C23)OCO4)cc(OC)c1O (centres undefined)	Jurkat NFkB inh 80 | Jurkat NFkB conf 94
COc1ccc(-c2nnc(SCC(=O)/C(C#N)=C(\C)N)o2)cc1	none | Jurkat NFkB conf inactive
CN(C)c1ccc(C(=O)Nc2nc3c(s2)CCCC3)cc1	CHOP inhibitor 92.0 | Jurkat NFkB conf inactive
O=C(/C=C\Nc1ccc2c(c1)OCO2)c1ccccn1	CHOP inhibitor 95, Jurkat NFkB inh 55 | Jurkat NFkB conf inactive
CN(Cc1cccc(-n2cccn2)c1)C(=O)CCc1nnc(C2CCCCC2)o1	none
